hiPSC survival: enhancers of single-cell hiPSC survival, primary screen, ATPlite luminescence; 360,000 tested, 0.044% active; 100% = ROCK inhibitor wells, 0% = DMSO; survival enhancement, % at 20 µM; AID 602274, 2012; in the data active = survival enhancement above about 18%;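 also: cells exposed to compounds for 16 hours before the ATP read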
DAGLB inhibitor: DAGLB lipase inhibitors, primary screen, biochemical, fluorescence, HTS. Diacylglycerol lipase-beta (Homo sapiens), Q8NCG7. HEK293T DAGLB membrane lysate, EnzChek fluorogenic substrate. inhibition, % at 5.17 µM. 340,000 tested, 0.059% active; in the data active = inhibition above about 34%;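 also: 0% = enzyme with vehicle and 100% = wells lacking enzyme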
Target sequence (Q8NCG7 whole entry, looked up): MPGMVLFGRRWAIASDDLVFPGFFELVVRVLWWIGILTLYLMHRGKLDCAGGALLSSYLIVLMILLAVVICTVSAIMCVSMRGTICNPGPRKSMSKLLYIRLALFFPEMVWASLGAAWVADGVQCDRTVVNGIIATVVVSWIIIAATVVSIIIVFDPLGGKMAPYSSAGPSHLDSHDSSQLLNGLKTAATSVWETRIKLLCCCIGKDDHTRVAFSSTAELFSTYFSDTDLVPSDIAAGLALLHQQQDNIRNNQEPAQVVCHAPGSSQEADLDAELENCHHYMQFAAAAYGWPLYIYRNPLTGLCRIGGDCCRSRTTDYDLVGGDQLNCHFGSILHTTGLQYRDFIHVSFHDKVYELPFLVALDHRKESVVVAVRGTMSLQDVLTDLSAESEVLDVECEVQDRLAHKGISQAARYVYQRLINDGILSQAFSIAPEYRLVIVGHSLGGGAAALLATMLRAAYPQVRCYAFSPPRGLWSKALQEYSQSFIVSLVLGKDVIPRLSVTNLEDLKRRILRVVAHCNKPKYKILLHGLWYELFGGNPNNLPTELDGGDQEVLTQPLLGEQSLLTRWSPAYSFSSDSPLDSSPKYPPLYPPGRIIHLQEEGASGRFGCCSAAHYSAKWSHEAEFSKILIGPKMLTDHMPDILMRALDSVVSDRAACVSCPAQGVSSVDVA
SKN-1 block: suppressors of acrylamide-induced Pgst-4::GFP reporter in worms, primary screen, SKN-1 inhibitor project, whole organism, uHTS, GFP/RFP fluorescence ratio, strain VP596; C. elegans VP596 Pgst-4::GFP/RFP ratio, 24 h; inhibition, % at 21.8 µM; 360,000 tested, 0.49% active;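 active = interference check ratio from 0.5 to 1.5 plus GFP to RFP signal ratio inhibition reaching or exceeding a fixed threshold, cut at about 30% in these data, passing the limit was not always enough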
rRNA inh HTS: reduced GFP signal of wild-type E. coli, primary screen, bacterial rRNA inhibitor project, GFP/RFP fluorescence, OD600, single point. E. coli WT GFP vs humanized-ribosome RFP mutants, 24 h; stronger effect = lower value; DMSO median 0, no signal -100. GFP signal change (wild-type ribosome), % (concentration not given with the values). 350,000 tested, 1.6% active;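 active = significant combined selectivity score with lowered wild-type GFP, culture density cut under 30%, mutant RFP and density less affected; inactive = any of these conditions unmet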
Cneo AK release: Cryptococcus neoformans cell lysis inducers, primary screen, AK release luminescence, single concentration; C. neoformans lysis, adenylate kinase release luminescence, 4 h; normalised: neutral wells 0, clomiphene wells 100; 360,000 tested, 0.2% active; lysis activity, % at 15 µM;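 active = mean lysis activity across replicates of at least 80%, whatever share of replicates individually reach that level; inactive = mean lysis activity below 80%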
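Assay system: Cryptococcus neoformans yeast cells / Dosing: single-point compound dose / Timing: 4 h at 37 °C static, read 1 h later / Measured by: luminescence of released adenylate kinase using an AK detection reagent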
MT1-MMP act inh: blockers of MT1-MMP proenzyme processing, primary screen, HT1080 RFP-PRO-GFP cells, GFP/RFP fluorescence | Matrix metalloproteinase-14 (Homo sapiens), P50281 | GFP/RFP ratio fluorescence, overnight; percent of plate control window, DMSO zero | GFP/RFP ratio change, % at 20 µM | 360,000 tested, 0.061% active;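 active = GFP/RFP ratio change of at least 30% with cell ATP level not reduced by more than half and red fluorescence within 50% of control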
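Assay system: RFP-PRO-GFP reporter HT1080 cells; read-out basis: GFP/RFP fluorescence ratio; benchmarks: DMSO wells and RFP-L50D-GFP cells; doses: 20 µM single dose, 1% DMSO; schedule: overnight cell settling, then overnight compound exposure, 37 °C, 5% CO2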
The depositor's hits bear a star; ! = not active in a repeat. Only some compounds are listed: those with a hit (about 1.8% of all), similar ones and a draw of the others.

Screening COc1ccc(NC(=O)c2oc3ccccc3c2NC(=O)C2CCCO2)cc1OC (stereo not drawn) returned hiPSC survival -0.5, DAGLB inhibitor -1.8, SKN-1 block -22.7, rRNA inh HTS -36.8* and Cneo AK release 3.2.
For CCn1cc(C(=O)OCC(=O)Nc2ccc(C(C)C)cc2)c(=O)c2ccc(C)nc21 the results were hiPSC survival -0.3, DAGLB inhibitor -3.7, SKN-1 block 14.1, rRNA inh HTS -22.9* and MT1-MMP act inh 2.3.
Screening COc1ccccc1-c1cc2nc(NCCc3ccncc3)ccn2n1 returned hiPSC survival -0.7, SKN-1 block 22.5, rRNA inh HTS -16.7*, Cneo AK release 0.9 and MT1-MMP act inh -8.5.
CCOC(=O)CSc1nc(NCc2ccco2)c2ccccc2n1 was read as hiPSC survival -2.3, DAGLB inhibitor 0.2, SKN-1 block -5.3, Cneo AK release -2.0 and MT1-MMP act inh 1.4.
CCS(=O)(=O)N1CCC2(CC1)CN(S(=O)(=O)c1cccc(OC)c1)[C@H](CO)c1[nH]c3cc(OC)ccc3c12 was read as rRNA inh HTS -3.8.
`CCN(CC)CCN(C(=O)c1cc2ccccc2cc1OC)c1nc2ccc(OC)cc2s1` gave hiPSC survival -0.5, DAGLB inhibitor -7.3, SKN-1 block 0.7, rRNA inh HTS -35.2, Cneo AK release 1.8 and MT1-MMP act inh -2.6.
For CCOC(=O)C1CCN(c2ncnc3nc[nH]c23)CC1 the results were hiPSC survival 6.7, DAGLB inhibitor 0.5, SKN-1 block -2.1, rRNA inh HTS -6.7, Cneo AK release -1.0 and MT1-MMP act inh 2.2.
Screening c1ccc2nc(-c3nccs3)ccc2c1 returned hiPSC survival 1.0, DAGLB inhibitor -1.4, SKN-1 block 18.1, rRNA inh HTS 15.3 and MT1-MMP act inh -3.5.
Screening CCC(=O)N1C[C@@H](C)[C@@H](OC)CN(C)C(=O)c2cc(NC(=O)C3CC3)ccc2OC[C@H]1C returned rRNA inh HTS -0.6 and Cneo AK release 0.7.
`CCO[C@H]1OC(C(=O)N2CCN(Cc3ccccc3)CC2)=C[C@@H](c2ccc(C(F)(F)F)cc2)[C@@H]1CCCO` gave hiPSC survival 3.1, DAGLB inhibitor -3.2, SKN-1 block -14.0, rRNA inh HTS -44.0, Cneo AK release 0.2 and MT1-MMP act inh 0.7.
`C[C@@H]1CN([C@@H](C)CO)C(=O)c2cc(NC(=O)CCCN(C)C)ccc2O[C@@H](C)CCCCO[C@H]1CN(C)Cc1ccccc1` gave rRNA inh HTS 1.4 and Cneo AK release 0.9.
O=C(NCC[C@@H]1CC[C@H](NS(=O)(=O)c2cccc(Cl)c2)[C@H](CO)O1)c1cnccn1 was read as rRNA inh HTS -0.4 and Cneo AK release -1.5.
For C[C@@H]1CN([C@@H](C)CO)C(=O)c2cc(NS(=O)(=O)c3cn(C)cn3)ccc2O[C@H]1CN(C)CC1CCCCC1 the results were rRNA inh HTS 2.0 and Cneo AK release 15.5.
Cc1nc2c(C)cccn2c1/C(O)=C1\C(=O)C(=O)N(CCN(C)C)C1c1cccs1 (stereo not drawn) was read as hiPSC survival 0.5, DAGLB inhibitor -3.5, SKN-1 block -19.8, rRNA inh HTS -26.3*, Cneo AK release -1.5 and MT1-MMP act inh 3.3.
Screening C[C@H]1CN([C@@H](C)CO)C(=O)c2cc(-c3cccc(F)c3)cnc2O[C@H]1CN(C)S(=O)(=O)c1cccc(F)c1 returned rRNA inh HTS 0.9 and Cneo AK release -1.4.
CC=Cc1ccc2n(c1=O)C[C@@H]1[C@@H](CO)[C@H](C(=O)N[C@H](C)c3ccccc3)[C@H]2N1CC1CC1 (mixture of isomers) was read as rRNA inh HTS -0.1 and Cneo AK release 51.5.
`COc1ccc2c3c([nH]c2c1)[C@H](CO)N(C(=O)NC(C)C)CC31CCN(C(=O)c2ccncc2)CC1` gave rRNA inh HTS 0.6.
Screening Cc1noc(C)c1S(=O)(=O)N(C)C[C@H]1Oc2ccc(NC(=O)CCCCCC(=O)Nc3ccccc3N)cc2CC(=O)N([C@@H](C)CO)C[C@H]1C returned rRNA inh HTS 0.9.
Cn1nc(C(F)(F)F)c(-c2ccc(Br)cc2)c1NC(=O)c1cccnc1 was read as hiPSC survival -0.6, SKN-1 block 0.5, rRNA inh HTS -44.3*, Cneo AK release -0.7 and MT1-MMP act inh -2.1.
CCCc1[nH]n(-c2nc3ccccc3s2)c(=O)c1C=NCC1CCCO1 (stereo not drawn) was read as hiPSC survival 2.2, DAGLB inhibitor 2.6, SKN-1 block -5.4, rRNA inh HTS -25.3*, Cneo AK release -3.1 and MT1-MMP act inh 0.2.
For N/C(=N\OC(=O)c1ccco1)c1ccccc1 the results were hiPSC survival 1.7, DAGLB inhibitor -6.1, SKN-1 block 12.5, Cneo AK release -1.2 and MT1-MMP act inh 0.0.
Screening CCOc1cc(CNc2ccc(OC)cc2)cc(Br)c1OCC(=O)NC(C)(C)C returned hiPSC survival -3.5, DAGLB inhibitor -3.5, SKN-1 block 10.6, rRNA inh HTS -25.4*, Cneo AK release -1.6 and MT1-MMP act inh -2.7.
`C=CCn1cccc(C(=O)Nc2ccc(C)c(C)c2)c1=O` gave hiPSC survival 0.7, DAGLB inhibitor -9.0, SKN-1 block 15.0, rRNA inh HTS -29.9*, Cneo AK release -2.3 and MT1-MMP act inh 3.4.
Screening Nc1ccc(N=Nc2ccccc2)c(N)n1 returned hiPSC survival -3.2, DAGLB inhibitor 15.8, SKN-1 block 16.8, rRNA inh HTS -24.2*, Cneo AK release 0.6 and MT1-MMP act inh -61.5.
For O=C(C[C@H]1CC[C@@H](NC(=O)Nc2ccc(C(F)(F)F)cc2)[C@@H](CO)O1)NCc1ccccn1 the results were rRNA inh HTS -4.1 and Cneo AK release -3.7.
Screening CCOCCCNC(=O)C(c1ccc(Cl)cc1)N(Cc1cccs1)C(=O)c1ccccn1 (stereo not drawn) returned hiPSC survival 0.3, DAGLB inhibitor -3.2, SKN-1 block 7.1, rRNA inh HTS -23.0* and MT1-MMP act inh -3.2.
COc1ccccc1N1CCN(C(=O)c2oc3ccc(F)cc3c2C)CC1 was read as hiPSC survival 5.1, DAGLB inhibitor -11.2, SKN-1 block -5.1, rRNA inh HTS -36.4*, Cneo AK release 0.9 and MT1-MMP act inh -0.3.
CCOc1cc(/C=C/c2ccc3cccc([N+](=O)[O-])c3n2)ccc1O was read as hiPSC survival 0.5, DAGLB inhibitor 2.1, SKN-1 block 6.3, rRNA inh HTS -38.0 and MT1-MMP act inh 2.3.

Source: PubChem BioAssay (several laboratories)
